The results in this text go back to ChEMBL document CHEMBL1649063, “Ursodeoxycholic acid amides as novel glucocorticoid receptor modulators” (J Med Chem, 2011).

Activity calls are given as the source filed them. The calls are words filed in the database; no cut-off is given here.

What all share (assay type): cell-based
One assay concerns the target T1, Glucocorticoid receptor (Homo sapiens, UniProt P04150).
T1 sequence (P04150 whole entry): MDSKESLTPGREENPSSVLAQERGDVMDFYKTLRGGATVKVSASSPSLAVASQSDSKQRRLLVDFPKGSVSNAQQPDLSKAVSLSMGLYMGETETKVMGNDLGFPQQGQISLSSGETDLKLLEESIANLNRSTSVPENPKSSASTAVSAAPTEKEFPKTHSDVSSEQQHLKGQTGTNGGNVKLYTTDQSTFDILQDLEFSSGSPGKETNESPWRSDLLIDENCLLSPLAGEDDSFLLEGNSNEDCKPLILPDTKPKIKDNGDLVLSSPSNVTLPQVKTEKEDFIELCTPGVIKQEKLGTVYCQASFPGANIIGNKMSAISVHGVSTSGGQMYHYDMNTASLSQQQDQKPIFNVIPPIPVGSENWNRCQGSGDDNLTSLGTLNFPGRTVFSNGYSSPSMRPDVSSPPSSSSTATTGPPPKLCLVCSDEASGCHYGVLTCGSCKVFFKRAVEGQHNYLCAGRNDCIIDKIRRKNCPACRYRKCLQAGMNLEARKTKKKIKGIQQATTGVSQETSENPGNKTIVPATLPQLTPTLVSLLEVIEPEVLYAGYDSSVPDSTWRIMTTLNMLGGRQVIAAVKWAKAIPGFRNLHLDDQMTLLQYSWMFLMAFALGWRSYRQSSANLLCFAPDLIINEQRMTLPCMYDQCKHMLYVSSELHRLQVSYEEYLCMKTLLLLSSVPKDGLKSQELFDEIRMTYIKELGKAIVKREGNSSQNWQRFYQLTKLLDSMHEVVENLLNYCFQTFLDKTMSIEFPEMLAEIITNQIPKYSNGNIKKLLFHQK
As to the kind of experiment: Modulation of glucocorticoid receptor in human SKGT4 cells assessed as receptor translocation from cytoplasm to nucleus after 4 hrs by Hoechst staining relative to Dexamethasone.

Assay [1] has as its target T2, Glucocorticoid receptor (Homo sapiens) (UniProt P04150).
T2 sequence (whole entry): T1 sequence (P04150 whole entry)
The assay can be described thus: Modulation of glucocorticoid receptor in human SKGT4 cells assessed as receptor translocation from cytoplasm to nucleus at 100 uM after 240 mins by Hoechst staining relative to Dexamethasone. The method in brief: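 Time course in serum-starved SKGT-4 cells: 100 μM compound for 15, 30, 60, 120 or 240 min in 1% DMSO medium. Fixed, GR immunostained, Hoechst nuclear stain, high-content imaging. Background-corrected nuclear/cytoplasmic GR ratio normalised to Dex 100 nM; mean of two experiments in triplicate, compared with 1% DMSO.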

For assay [2], the target named is T3, Mineralocorticoid receptor (Homo sapiens) (UniProt P08235).
T3 sequence (whole entry): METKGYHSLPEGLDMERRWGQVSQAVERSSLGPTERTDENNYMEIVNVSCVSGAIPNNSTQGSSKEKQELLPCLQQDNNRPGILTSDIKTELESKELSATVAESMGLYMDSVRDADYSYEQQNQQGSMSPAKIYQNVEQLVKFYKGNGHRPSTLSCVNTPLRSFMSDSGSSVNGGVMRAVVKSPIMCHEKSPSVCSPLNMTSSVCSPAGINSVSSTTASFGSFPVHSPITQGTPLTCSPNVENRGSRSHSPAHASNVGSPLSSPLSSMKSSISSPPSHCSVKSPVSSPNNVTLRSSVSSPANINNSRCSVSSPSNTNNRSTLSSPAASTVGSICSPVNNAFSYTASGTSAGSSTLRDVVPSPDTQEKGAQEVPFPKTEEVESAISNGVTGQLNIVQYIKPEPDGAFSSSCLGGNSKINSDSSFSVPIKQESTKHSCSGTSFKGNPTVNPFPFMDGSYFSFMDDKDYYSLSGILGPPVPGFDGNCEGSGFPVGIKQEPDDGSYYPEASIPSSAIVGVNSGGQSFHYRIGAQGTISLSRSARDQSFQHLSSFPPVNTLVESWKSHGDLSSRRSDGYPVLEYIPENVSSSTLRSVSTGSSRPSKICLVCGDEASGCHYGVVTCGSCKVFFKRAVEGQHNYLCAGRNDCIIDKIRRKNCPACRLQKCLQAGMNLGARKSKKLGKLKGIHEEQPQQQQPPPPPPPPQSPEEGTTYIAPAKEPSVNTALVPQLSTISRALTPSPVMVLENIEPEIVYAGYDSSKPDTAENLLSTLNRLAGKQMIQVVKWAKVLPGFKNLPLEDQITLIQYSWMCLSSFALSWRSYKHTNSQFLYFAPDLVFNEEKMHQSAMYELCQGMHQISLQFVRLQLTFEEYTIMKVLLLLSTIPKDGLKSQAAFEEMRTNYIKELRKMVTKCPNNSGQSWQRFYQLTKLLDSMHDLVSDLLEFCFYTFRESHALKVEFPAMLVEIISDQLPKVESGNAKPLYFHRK
As to the kind of experiment: Modulation of mineralocorticoid receptor in human SKGT4 cells assessed as receptor translocation from cytoplasm to nucleus at 50 uM after 4 hrs by Hoechst staining.

For `CC(NC(=O)CC[C@@H](C)[C@H]1CC[C@H]2[C@@H]3[C@@H](O)C[C@@H]4C[C@H](O)CC[C@]4(C)[C@H]3CC[C@]12C)c1ccccc1` (stereo not given in full), the EC50 at Glucocorticoid receptor stood at 124 µM. Regarding `C[C@H](CC(=O)O)[C@H]1CC[C@H]2[C@@H]3[C@@H](O)C[C@@H]4C[C@H](O)CC[C@]4(C)[C@H]3CC[C@]12C` [NORUCHOLIC ACID], the EC50 at Glucocorticoid receptor amounted to 105 µM. As to `C[C@H](CCC(=O)NC1CC1)[C@H]1CC[C@H]2[C@@H]3[C@@H](O)C[C@@H]4C[C@H](O)CC[C@]4(C)[C@H]3CC[C@]12C`, on Glucocorticoid receptor, the EC50 amounted to 7.3 µM. Besides, in assay [1], the outcome was Active. As to `C[C@H](CCC(=O)N1CCNCC1)[C@H]1CC[C@H]2[C@@H]3[C@@H](O)C[C@@H]4C[C@H](O)CC[C@]4(C)[C@H]3CC[C@]12C`, the EC50 on Glucocorticoid receptor was 50.8 µM. Turning to `C[C@H](CCC(=O)N1CCN(Cc2ccccc2)CC1)[C@H]1CC[C@H]2[C@@H]3[C@@H](O)C[C@@H]4C[C@H](O)CC[C@]4(C)[C@H]3CC[C@]12C`, the EC50 at Glucocorticoid receptor stood at 5.6 µM. The outcome in assay [1] was Active. In the case of `C[C@H](CCC(=O)NCCc1ccccc1)[C@H]1CC[C@H]2[C@@H]3[C@@H](O)C[C@@H]4C[C@H](O)CC[C@]4(C)[C@H]3CC[C@]12C`, the EC50 on Glucocorticoid receptor was 109 µM. Same read-out and setting: in the case of `C[C@H](C#N)[C@H]1CC[C@H]2[C@@H]3[C@@H](O)C[C@@H]4C[C@H](O)CC[C@]4(C)[C@H]3CC[C@]12C` it was 130 µM. Same read-out and setting: under `C[C@H](CCC#N)[C@H]1CC[C@H]2[C@@H]3[C@@H](O)C[C@@H]4C[C@H](O)CC[C@]4(C)[C@H]3CC[C@]12C` stands 101 µM; under `C[C@H](CCC(=O)NCc1ccccc1)[C@H]1CC[C@H]2[C@@H]3[C@@H](O)C[C@@H]4C[C@H](O)CC[C@]4(C)[C@H]3CC[C@]12C`, 110 µM.

`C[C@H](CCC(=O)N1CCOCC1)[C@H]1CC[C@H]2[C@@H]3[C@@H](O)C[C@@H]4C[C@H](O)CC[C@]4(C)[C@H]3CC[C@]12C`: the EC50 on Glucocorticoid receptor was determined as 25.3 µM. Also, the outcome in assay [1] was Active.

Take `C[C@H](C(=O)O)[C@H]1CC[C@H]2[C@@H]3[C@@H](O)C[C@@H]4C[C@H](O)CC[C@]4(C)[C@H]3CC[C@]12C`: the EC50 at Glucocorticoid receptor came out at 99.7 µM. Regarding `C[C@H](CCC(=O)O)[C@H]1CC[C@H]2[C@@H]3[C@@H](O)C[C@@H]4C[C@H](O)CC[C@]4(C)[C@H]3CC[C@]12C`, the outcome in assay [2] was inactive.
